Screens from PubChem.
Lipid droplet: hepatic lipid droplet formation modulation; AML12 mouse hepatocytes, oleate lipid droplets, BODIPY imaging; inhibition, % at 6.5 µM; hit rate 0.4% among 240,000;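 active = lipid droplet intensity inhibited by at least 50%, with more than 500 cells counted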
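Assay system: AML12 hepatocytes (mouse); Probe or stimulus: oleic acid at 100 µM to induce lipid droplet formation; Dosing: compound at 6.5 µM only; Schedule: compound with oleate, overnight; Detection: fluorescence imaging, 20x objective, two fields per well; Measure: % inhibition of lipid droplet signal.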
HCV core dimer: blocks dimerization of HCV core protein; TR-FRET GST/Flag-core106 dimerization, 1536-well; inhibition, % at 5 µM; hit rate 0.33% among 300,000; AID 1899;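 active = inhibition above the mean of all tested compounds plus 3 SD, set per screening campaign, cut at about 45% in these data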
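System: GST-tagged and Flag-tagged HCV core protein residues 1-106 / Input: core106 proteins, GST 13.5 nM and Flag 17 nM / Buffer or medium: KF-containing HEPES buffer, pH 7.45, DTT, CHAPS, BSA / Probe or stimulus: Eu-anti-GST and XL665-anti-Flag labelled anti-tag antibodies / Schedule: 4 h, 22.5 °C incubation / Technique: TR-FRET 671 and 617 nm emission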
Tb MetRS inh: blocks T. brucei methionyl-tRNA synthetase activity. purified T. brucei MetRS, ATP depletion, Kinase-Glo luminescence. inhibition, % at 11.9 µM. hit rate 0.4% among 360,000. AID 624268;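 active = inhibition above a per-plate cutoff of the control wells' mean inhibition plus 3 SD, cut at about 5.5% in these data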;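 also: 0% = DMSO wells median and 100% = median of wells with control inhibitor compound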
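Material: T. brucei methionyl-tRNA synthetase, purified; reagent: substrates ATP, L-methionine and bulk Escherichia coli tRNA; dosing: 11.9 µM single point; timing: 15 min plus 2 h at 25 °C; detection: luminescence of leftover ATP; evaluation: % inhibition; control set: DMSO-only wells as low control; replicates: singlicate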
NS3 helicase inh: blocks Hepatitis C virus NS3 helicase unwinding; NS3 helicase DNA unwinding, Cy5 molecular beacon fluorescence; inhibition, % at 10.9 µM; hit rate 0.56% among 290,000;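 active = inhibition above the mean of all tested compounds plus 3 SD, set per campaign, cut at about 35% in these data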;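 also: 0% = DMSO wells and 100% = thioflavine S control wells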
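test system = hepatitis C virus NS3 helicase domain fragment enzyme | reagent = annealed dual-labelled DNA beacon duplex, ATP-started | times = 1 h at 25 °C | detection = Cy5 fluorescence, 0 and 60 min reads | read-out basis = percent inhibition from t60/t0 fluorescence ratio | control set = DMSO and thioflavine S | replication = one well per compound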
NS3 helicase cf: HCV NS3 helicase inhibition, confirmation assay | shares compounds with NS3 helicase inh | NS3 helicase DNA unwinding, Cy5 molecular beacon fluorescence | inhibition, % at 10.9 µM | hit rate 31% among 1,600 | AID 1943;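 active = inhibition above the mean of all tested compounds plus 3 SD, cutoff set per campaign, cut at about 36% in these data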
DNA FID counter: intercalator displacement, NS3 helicase counter-screen; DNA fluorescent intercalator displacement, fluorescence; AID 1945; inhibition, % at 7.9 µM; hit rate 4% among 1,600; shares compounds with NS3 helicase inh; in the data active = inhibition above about 37%;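 also: 0% = vehicle and 100% = reference compound; higher means more displacement of ethidium bromide from the DNA hairpin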
Numbers without * were called inactive; ? = inconclusive; . = no result shown. An excerpt weighted towards active compounds, which were near 1.3% of everything screened.

SMILES	Lipid droplet	HCV core dimer	Tb MetRS inh	NS3 helicase inh	NS3 helicase cf	DNA FID counter
Cc1c(C(=O)O)cccc1-c1ccc(/C=C2\SC(=O)NC2=O)o1	2	-20	0	45*	-20	5
COc1ccc(N2CCN(C(=O)C3CCCN(S(=O)(=O)c4c(C)noc4C)C3)CC2)cc1 (stereo not drawn)	-9	1	0	-3	.	.
Nc1ccc(OC(=O)Nc2ccc(O)cc2)cc1	14	3	0	7	.	.
CSC[C@@H]1NC(=S)N(c2ccc(C)cc2)C1=O	0	34	-1	36*	-12	17
Cn1cc(C(c2ccccc2OCC(=O)O)c2cn(C)c3ccccc23)c2ccccc21	-5	18	-1	14	.	.
CCOC(=O)c1c(N)sc2c1CCC(CC)C2 (stereo not drawn)	3	2	-1	4	.	.
Cn1cc(C=C2C(=O)CC(C)(C)CC2=O)c2ccccc21	11	-3	0	38*	-1	4
O=C1NC(=S)S/C1=C\c1ccc(SCc2ccccc2)o1	-2	2	0	47*	81*	22
Cc1cccc(Nc2nc(-c3ccncc3)cs2)c1	?	-2	0	4	.	.
CC(C)n1c(NCc2ccccc2O)nc2ccccc21	-6	11	0	4	.	.
COc1cccc(CN2CCN(Cc3cc4ccccc4[nH]3)CC2CCO)c1 (stereo not drawn)	10	-9	2	-18	.	.
O=C1CCCC2=C1C(c1ccco1)Nc1ccc3ccccc3c12 (stereo not drawn)	.	71*	-1	41*	36	-6
C=CCn1c(SCc2nc3sc(C(=O)O)c(C)c3c(=O)[nH]2)nnc1-c1ccccc1	33	-7	-1	41*	-8	6
Cc1c2ccccc2nc2c(F)c(NCCO)c(F)c(F)c12	8	25	-1	39*	-16	8
O=C(CCCN1C(=O)/C(=C/c2ccco2)SC1=S)Nc1cccc(C(=O)O)c1	.	2	0	56*	88*	4
CCCCCCOc1ccc(C(=O)O)cc1C#N	11	1	-1	38*	16	-8
O=C(COC(=O)CCc1c[nH]c2ccccc12)NCc1ccccc1	-33	-4	0	43*	9	-26
Cc1cc(C)n2nc(SCC(=O)Nc3ccc(F)cc3)nc2n1	.	-4	-1	51*	-12	3
CC(C)[C@H](NC(=O)Cc1ccccc1)C(=O)OCc1cc(=O)n2c(n1)sc1ccccc12	2	46	1	11	.	.
CCOC(=O)C1CCCN(C(=O)/C(=C/c2ccco2)NC(=O)c2ccccc2)C1 (stereo not drawn)	-4	6	0	45*	-16	-37
CCc1nnc(NS(=O)(=O)c2ccc(NC(=S)NC(=O)c3ccc(OC)cc3)cc2)s1	-22	19	0	37*	52*	10
Clc1ccc(C2Nc3cccc4cccc(c34)N2)cc1Cl	-2	8	0	59*	-22	25
COc1ccc(OC)c(C2c3[nH]c4ccccc4c3C[C@H]3C(=O)N(CCCOC(C)C)CC(=O)N23)c1 (stereo partly drawn)	33	6	2	-25	.	.
COc1ccc(NC(=O)C[C@H]2C(=O)N(C3CCCCC3)C[C@@H]2c2ccccc2)cc1	.	.	-1	.	.	.
Cc1cccc(NC(=O)NNC(=O)c2cc(-c3ccccc3Cl)nc3ccccc23)c1	.	-9	-1	-9	.	.
SMILES	Lipid droplet	HCV core dimer	Tb MetRS inh	NS3 helicase inh	NS3 helicase cf	DNA FID counter
O=C1c2ccccc2-c2onc3c(N4CCN(CCO)CC4)cc(N4CCN(C(=O)c5ccco5)CC4)c1c23	-2	-51	0	-17	.	.
Brc1cnc2nc(SC/C=C/c3ccccc3)[nH]c2c1	-15	4	-1	-2	.	.
O=c1c2cc(Br)ccc2nc(-c2ccc(Cl)cc2)n1O	5	-5	-1	37*	40*	9
O=C(N/N=C/c1cc(Br)c(O)c(Br)c1)c1cc2c(ccc3ccccc32)o1	13	.	0	13	.	.
CCCCN(C(=O)CCC(=O)Nc1cc(C)on1)C(C(=O)NC1CCCC1)c1ccccc1OCC (stereo not drawn)	-25	-6	0	31	.	.
C/C(=C\C(=O)c1ccc(Br)cc1)Nc1cccc(Cl)c1	.	1	-1	6	.	.
